According to ChEMBL document CHEMBL2021777 (J Med Chem, 2012):
Calls of active or inactive are those of the source. The calls are words filed in the database; no cut-off is given here.

Tests used:
Cytochrome P450 2C19 = Cytochrome P450 2C19 (Homo sapiens, UniProt P33261); assay: Inhibition of CYP2C19 up to 10 uM; format: ADME
Procedure, shortened: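 Percent inhibition of CYP isoforms (CYP1A, CYP2C9, CYP2C19, CYP2D6, CYP3A; CYP1A2 reported) with test compound at concentrations up to 10 μM.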

[1] = target: T1, 5-hydroxytryptamine receptor 2C (Homo sapiens) (UniProt P28335); assay: Displacement of [3H]Mesulergine from 5-HT2C at 10 uM
T1 sequence (whole entry): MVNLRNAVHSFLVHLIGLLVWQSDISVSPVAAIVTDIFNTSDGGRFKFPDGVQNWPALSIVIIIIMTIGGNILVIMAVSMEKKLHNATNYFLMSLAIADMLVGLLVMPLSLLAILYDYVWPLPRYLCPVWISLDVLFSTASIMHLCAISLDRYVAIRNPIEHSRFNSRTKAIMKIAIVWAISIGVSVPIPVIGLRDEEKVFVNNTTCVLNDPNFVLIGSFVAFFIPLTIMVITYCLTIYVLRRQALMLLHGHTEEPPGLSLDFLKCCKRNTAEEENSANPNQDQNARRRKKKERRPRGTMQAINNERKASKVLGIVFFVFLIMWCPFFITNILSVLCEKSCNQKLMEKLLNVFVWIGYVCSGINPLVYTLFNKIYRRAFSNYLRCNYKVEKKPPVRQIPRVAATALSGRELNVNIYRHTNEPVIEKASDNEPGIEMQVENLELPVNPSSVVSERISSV

[2] = target: T2, Alpha-2B adrenergic receptor (Homo sapiens) (UniProt P18089); assay: Displacement of [3H]Clonidine from alpha2B adrenergic receptor at 10 uM
T2 sequence (whole entry): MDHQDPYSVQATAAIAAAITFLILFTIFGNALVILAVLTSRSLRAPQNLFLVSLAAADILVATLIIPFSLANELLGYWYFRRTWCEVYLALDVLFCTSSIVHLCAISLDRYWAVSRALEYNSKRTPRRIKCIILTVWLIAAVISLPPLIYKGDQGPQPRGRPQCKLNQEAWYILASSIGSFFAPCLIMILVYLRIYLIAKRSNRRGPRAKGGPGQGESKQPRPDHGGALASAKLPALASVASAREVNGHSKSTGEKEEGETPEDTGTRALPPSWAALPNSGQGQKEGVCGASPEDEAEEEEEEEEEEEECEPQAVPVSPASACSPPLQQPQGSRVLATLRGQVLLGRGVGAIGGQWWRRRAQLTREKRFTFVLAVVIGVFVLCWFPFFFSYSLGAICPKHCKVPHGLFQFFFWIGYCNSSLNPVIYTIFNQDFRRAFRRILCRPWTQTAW

[3] = target: T3, 5-hydroxytryptamine receptor 1A (Homo sapiens) (UniProt P08908); assay: Displacement of [3H]8-OH-DPAT from 5-HT1A at 10 uM
T3 sequence (whole entry): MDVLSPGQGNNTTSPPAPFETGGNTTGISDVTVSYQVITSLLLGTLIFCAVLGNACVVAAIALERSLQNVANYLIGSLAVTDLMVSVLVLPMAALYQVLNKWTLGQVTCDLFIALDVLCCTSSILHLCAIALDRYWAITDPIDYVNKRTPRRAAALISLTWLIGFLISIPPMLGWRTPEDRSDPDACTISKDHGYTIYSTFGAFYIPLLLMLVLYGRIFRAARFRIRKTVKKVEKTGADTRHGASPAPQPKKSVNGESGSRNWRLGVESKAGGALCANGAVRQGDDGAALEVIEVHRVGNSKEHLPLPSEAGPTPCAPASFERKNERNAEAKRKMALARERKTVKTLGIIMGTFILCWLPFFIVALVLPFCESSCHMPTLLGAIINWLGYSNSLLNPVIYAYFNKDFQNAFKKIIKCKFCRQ

[4] = target: T4, Muscarinic acetylcholine receptor M5 (Homo sapiens) (UniProt P08912); assay: Displacement of [3H]QNB from M5 receptor at 10 uM
T4 sequence (whole entry): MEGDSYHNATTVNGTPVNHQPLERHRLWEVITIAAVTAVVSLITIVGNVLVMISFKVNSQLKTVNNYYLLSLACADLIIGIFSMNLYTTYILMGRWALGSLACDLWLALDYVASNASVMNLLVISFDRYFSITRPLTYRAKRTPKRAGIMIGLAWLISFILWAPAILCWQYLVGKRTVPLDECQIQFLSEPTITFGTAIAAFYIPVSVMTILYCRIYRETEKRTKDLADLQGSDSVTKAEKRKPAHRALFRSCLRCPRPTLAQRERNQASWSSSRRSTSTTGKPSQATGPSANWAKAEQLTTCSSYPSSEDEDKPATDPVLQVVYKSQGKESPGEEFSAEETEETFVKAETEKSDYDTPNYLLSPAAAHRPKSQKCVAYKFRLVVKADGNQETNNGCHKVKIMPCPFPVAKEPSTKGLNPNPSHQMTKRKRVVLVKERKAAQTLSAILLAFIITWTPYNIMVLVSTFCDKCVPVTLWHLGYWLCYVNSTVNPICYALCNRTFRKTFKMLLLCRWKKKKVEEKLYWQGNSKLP

Rattus norvegicus = organism: Rattus norvegicus; assay: Selectivity ratio of Ki for rat alpha3beta4 to Ki for rat alpha4beta2
Procedure, shortened: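 Ki values from [3H]epibatidine competition binding at heterologously expressed rat nAChR subtypes, using the PDSP protocol; selectivity taken as the α3β4/α4β2 Ki ratio.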

[5] = target: T5, Alpha-2A adrenergic receptor (Homo sapiens) (UniProt P08913); assay: Displacement of [3H]Clonidine from alpha2A adrenergic receptor at 10 uM
T5 sequence (whole entry): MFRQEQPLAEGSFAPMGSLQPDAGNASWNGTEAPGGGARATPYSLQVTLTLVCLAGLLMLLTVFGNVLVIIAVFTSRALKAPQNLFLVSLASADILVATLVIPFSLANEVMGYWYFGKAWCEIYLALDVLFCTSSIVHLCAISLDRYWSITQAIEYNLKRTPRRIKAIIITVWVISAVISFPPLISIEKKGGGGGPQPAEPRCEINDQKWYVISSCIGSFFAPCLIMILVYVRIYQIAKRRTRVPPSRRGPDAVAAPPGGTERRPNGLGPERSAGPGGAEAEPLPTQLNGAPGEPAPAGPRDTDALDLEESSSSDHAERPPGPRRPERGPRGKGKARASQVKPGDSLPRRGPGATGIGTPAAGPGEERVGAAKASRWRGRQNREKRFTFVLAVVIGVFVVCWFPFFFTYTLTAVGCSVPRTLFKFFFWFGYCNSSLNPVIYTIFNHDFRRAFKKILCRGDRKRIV

[6] = target: Neuronal acetylcholine receptors; alpha-3/beta-4, alpha-5, beta-2 (Homo sapiens) (UniProt P17787+P30926+P32297+P30532); assay: Antagonist activity at alpha3beta4alpha5beta2 in human SH-SY5Y cells at 10 uM by 86Rb+ flux assay; format: functional, cell-based
Chain of Neuronal acetylcholine receptors; alpha-3/beta-4, alpha-5, beta-2 (Homo sapiens) (P17787 whole entry, looked up): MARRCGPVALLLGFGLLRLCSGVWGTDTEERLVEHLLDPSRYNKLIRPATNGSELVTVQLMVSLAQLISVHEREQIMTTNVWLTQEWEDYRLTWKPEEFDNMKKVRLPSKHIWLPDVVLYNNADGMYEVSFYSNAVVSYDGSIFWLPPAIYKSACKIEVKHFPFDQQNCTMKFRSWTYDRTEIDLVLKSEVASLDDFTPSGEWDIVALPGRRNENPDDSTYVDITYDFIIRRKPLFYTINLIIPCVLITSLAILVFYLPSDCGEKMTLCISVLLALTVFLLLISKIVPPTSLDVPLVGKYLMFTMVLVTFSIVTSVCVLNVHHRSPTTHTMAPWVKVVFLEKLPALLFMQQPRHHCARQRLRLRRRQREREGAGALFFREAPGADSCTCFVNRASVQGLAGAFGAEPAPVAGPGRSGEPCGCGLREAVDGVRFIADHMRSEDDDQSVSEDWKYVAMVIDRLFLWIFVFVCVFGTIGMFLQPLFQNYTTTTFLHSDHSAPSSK
Chain of Neuronal acetylcholine receptors; alpha-3/beta-4, alpha-5, beta-2 (Homo sapiens) (P30532 whole entry, looked up): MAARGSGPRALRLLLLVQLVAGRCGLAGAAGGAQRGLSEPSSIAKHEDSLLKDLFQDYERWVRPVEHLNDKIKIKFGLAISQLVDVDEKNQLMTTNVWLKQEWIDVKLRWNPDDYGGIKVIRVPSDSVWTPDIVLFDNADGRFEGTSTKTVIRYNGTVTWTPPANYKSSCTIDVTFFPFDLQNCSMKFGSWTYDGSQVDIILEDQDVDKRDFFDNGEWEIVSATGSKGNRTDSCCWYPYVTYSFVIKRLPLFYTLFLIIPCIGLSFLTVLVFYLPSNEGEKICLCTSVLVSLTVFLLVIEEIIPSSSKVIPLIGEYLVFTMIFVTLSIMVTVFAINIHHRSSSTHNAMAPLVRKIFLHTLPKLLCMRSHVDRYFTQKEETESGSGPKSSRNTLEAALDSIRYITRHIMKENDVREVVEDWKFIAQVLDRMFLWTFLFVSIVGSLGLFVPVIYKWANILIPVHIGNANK
Chain of Neuronal acetylcholine receptors; alpha-3/beta-4, alpha-5, beta-2 (Homo sapiens) (P30926 whole entry, looked up): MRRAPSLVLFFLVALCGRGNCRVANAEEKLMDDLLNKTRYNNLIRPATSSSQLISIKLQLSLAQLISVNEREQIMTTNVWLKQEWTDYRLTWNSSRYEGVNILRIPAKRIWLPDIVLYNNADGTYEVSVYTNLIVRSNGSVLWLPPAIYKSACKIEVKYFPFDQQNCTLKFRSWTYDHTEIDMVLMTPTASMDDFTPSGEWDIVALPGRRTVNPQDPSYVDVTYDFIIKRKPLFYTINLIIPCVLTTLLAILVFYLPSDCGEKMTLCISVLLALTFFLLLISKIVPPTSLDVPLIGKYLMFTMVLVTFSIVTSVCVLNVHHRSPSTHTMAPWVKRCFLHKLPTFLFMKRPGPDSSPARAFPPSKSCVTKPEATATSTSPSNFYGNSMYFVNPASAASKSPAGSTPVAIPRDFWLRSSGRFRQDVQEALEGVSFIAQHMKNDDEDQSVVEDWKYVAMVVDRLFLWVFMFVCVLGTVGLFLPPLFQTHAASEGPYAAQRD
Chain of Neuronal acetylcholine receptors; alpha-3/beta-4, alpha-5, beta-2 (Homo sapiens) (P32297 whole entry, looked up): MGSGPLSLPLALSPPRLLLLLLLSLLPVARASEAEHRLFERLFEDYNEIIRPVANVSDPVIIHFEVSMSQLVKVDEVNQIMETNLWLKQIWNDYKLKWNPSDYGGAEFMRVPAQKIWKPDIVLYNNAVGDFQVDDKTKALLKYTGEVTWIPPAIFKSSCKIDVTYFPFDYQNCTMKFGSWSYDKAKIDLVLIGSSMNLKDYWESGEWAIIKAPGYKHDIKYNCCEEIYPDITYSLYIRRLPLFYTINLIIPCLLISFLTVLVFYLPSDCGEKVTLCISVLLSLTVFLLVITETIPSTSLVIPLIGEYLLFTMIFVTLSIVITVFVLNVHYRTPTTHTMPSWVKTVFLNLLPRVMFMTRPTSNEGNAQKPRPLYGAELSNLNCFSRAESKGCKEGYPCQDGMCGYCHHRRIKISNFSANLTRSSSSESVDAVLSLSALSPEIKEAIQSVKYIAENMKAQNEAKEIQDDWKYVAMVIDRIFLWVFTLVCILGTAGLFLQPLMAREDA
Procedure, shortened: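 Human neuroblastoma SH-SY5Y cells endogenously express α3β4* nAChRs (α3, β4, probably α5, sometimes β2); their α7 receptors give no signal under these conditions. Cells were kept at low passage (1−26 from frozen stocks). Function was read as 86Rb+ efflux, with agonist and antagonist modes tested up to 10 μM.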

Chain of Cytochrome P450 2C19 (P33261 whole entry, canonical isoform): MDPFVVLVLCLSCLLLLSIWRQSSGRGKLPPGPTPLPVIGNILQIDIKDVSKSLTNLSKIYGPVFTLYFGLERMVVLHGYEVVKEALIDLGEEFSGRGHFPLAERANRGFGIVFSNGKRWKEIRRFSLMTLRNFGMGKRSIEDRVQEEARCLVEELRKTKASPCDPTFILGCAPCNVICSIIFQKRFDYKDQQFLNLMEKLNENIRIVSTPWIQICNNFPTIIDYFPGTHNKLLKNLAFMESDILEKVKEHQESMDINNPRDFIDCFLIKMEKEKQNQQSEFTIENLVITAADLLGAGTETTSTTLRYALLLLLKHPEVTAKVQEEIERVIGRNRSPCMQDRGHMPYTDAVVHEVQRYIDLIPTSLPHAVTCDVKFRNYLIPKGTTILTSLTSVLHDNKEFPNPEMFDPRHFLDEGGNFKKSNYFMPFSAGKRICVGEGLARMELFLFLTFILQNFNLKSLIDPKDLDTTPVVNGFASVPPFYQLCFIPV

SMILES | inhibition (INH) (Cytochrome P450 2C19) | inhibition [1] | inhibition [2] | inhibition [3] | inhibition [4] | Ratio Ki (Rattus norvegicus) | inhibition [5] | Activity [6]
CNC(=O)OCC[C@H]1C[C@@H]1c1cncc(OC[C@@H]2CCN2)c1 | <= 25% | 6.3% | 12.4% | 25% | -8.7% | > 100000 | 15.5% | inactive
COCC[C@H]1C[C@@H]1c1cncc(OC[C@@H]2CCN2)c1 | <= 25% | 33.8% | 16.4% | -7.2% | -1.1% | > 100000 | 9.7% | inactive
OCC[C@H]1C[C@@H]1c1cncc(OC[C@@H]2CCN2)c1 | <= 25% | 2.4% | 9.9% | -7.7% | -4.4% | 65200 | -5.3% | inactive
